Rows were chosen to be rich in hits. Some 2.9% of all compounds tested hit in one or more screens of this group.
TRPC6 inh – mouse TRPC6 channel inhibition | B-score at 10 µM | HEK293-TRPC6, membrane potential dye, ACh-evoked depolarization; active compounds read low | hit rate 1.1% among 310,000 | Q61143;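 active means B-score under library mean minus 3 SD, initial fluorescence not abnormally high, positive integrated signal ratio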;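 further: B-score derived from integrated fluorescence ratio over the kinetic read; more negative B-score means stronger inhibition of depolarization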
TRPC4 agonist – opens the mouse TRPC4 cation channel; Q9QUQ5; HEK293 TRPC4beta/mu-opioid, Fluo4 calcium fluorescence; active compounds read high; B-score at 10 µM; hit rate 0.49% among 310,000; AID 2237;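 active means B-score above 5 SD of library B-scores, and initial fluorescence ratio not above library mean plus 5 SD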;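 further: positive B-score marks a calcium rise read as TRPC4 activation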
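Incubation: 45 min room-temperature Fluo4 loading, 110 s read / System: HEK293 cells stably co-expressing mouse TRPC4beta and mu-opioid receptor / Signal: Fluo4 fluorescence, kinetic / Control set: buffer (low) and maximal DAMGO (high) / Measure: integrated baseline-normalised fluorescence ratio, converted to per-well B score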
TRPC4 potent – TRPC4 (mouse) allosteric potentiation; hit rate 0.42% among 310,000; B-score at 10 µM; HEK293 TRPC4beta/mu-opioid, DAMGO EC20, Fluo-4 Ca2+ flux; active compounds read high; Q9QUQ5;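 active means B-score of calcium response area above 5 SD of library B-scores, with initial fluorescence ratio within 5 SD of library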;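 further: B-score of integrated fluorescence ratio over time as area under calcium response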
TRPC4 block – TRPC4 (mouse) channel inhibition; HEK293 TRPC4beta/mu-opioid, DAMGO-evoked Fluo4 calcium flux; active compounds read low; hit rate 0.39% among 300,000; B-score at 10 µM; AID 2247; Q9QUQ5;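 active means B-score over 3 SD under the library average, no early fluorescence shift, positive overall ratio signal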
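Assay system: HEK293 cells with stable TRPC4beta plus mu-opioid receptor expression; Probe or stimulus: DAMGO in two steps, submaximal then maximal; Dosing: single-point compound dosing; Measured by: Fluo4 calcium-dye fluorescence, kinetic read; Read-out basis: B score from integrated Fluo4 fluorescence ratio.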
TRPC6 activator – activators of mouse TRPC6 channel. Q61143. HEK293-TRPC6 membrane potential dye fluorescence; active compounds read high. B-score at 10 µM. hit rate 0.13% among 310,000;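 active means B-score of the integrated fluorescence ratio above library mean plus 3 SD, and starting fluorescence ratio within library mean plus 5 SD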;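 further: higher score means more depolarization so channel activation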
Kir21 block – Kir2.1 (mouse) channel inhibition. P35561. HEK293-Kir2.1, FluxOR thallium flux fluorescence; active compounds read low. B-score at 10 µM. hit rate 0.85% among 310,000. AID 1672;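 active means fluorescence ratio B-score at or below minus 3 SD of library scores, with starting-brightness B-score within 2 SD, cut at about -4.2 in these data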;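 further: channel flux triggered by added potassium and thallium sulfate stimulus; B-score of peak minus minimum fluorescence over baseline after thallium stimulus; more negative B-score means stronger Kir2.1 block with less thallium influx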
Target sequence (P35561 whole entry, looked up): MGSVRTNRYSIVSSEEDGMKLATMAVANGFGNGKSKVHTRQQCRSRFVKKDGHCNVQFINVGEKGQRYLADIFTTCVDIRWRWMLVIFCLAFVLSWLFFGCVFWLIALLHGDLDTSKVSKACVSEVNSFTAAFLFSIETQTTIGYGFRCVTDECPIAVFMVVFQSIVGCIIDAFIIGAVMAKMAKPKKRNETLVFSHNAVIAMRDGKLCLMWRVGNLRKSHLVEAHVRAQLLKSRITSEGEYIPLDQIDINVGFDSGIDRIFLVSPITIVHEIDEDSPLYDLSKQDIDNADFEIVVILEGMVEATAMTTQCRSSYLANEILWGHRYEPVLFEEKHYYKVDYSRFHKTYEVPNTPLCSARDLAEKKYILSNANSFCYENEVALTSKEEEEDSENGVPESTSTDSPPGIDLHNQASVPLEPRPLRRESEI
TRPC4 sel inh 2 – second selectivity test of TRPC6 inhibitors: effect on mouse TRPC4; AID 2776; hit rate 42% among 920; HEK293 TRPC4/MOR, membrane potential dye fluorescence; channel activated by saturating DAMGO dose; inhibition, % at 10 µM; shares compounds with TRPC6 inh;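 active means compounds whose fluorescence signal differed from control wells by over 3 SD, either direction, in both duplicate plates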
TRPC4 spec – selectivity of TRPC6 inhibitors: effect on mouse TRPC4; shares compounds with TRPC6 inh; HEK293 TRPC4/mu-opioid, membrane potential fluorescence; activity change, negative = inhibition, % at 10 µM; hit rate 61% among 920;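 active means rise or fall in signal beyond 3 SD of buffer-only wells in both replicate plates, either sign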;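 further: integrated kinetic ratio of fluorescence range over baseline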
HEK293 MPD ctr 2-1 – parental HEK293 nonspecific activity of TRPC6 inhibitors, second screen | parental HEK293 membrane potential dye fluorescence; maximal acetylcholine challenge after compound addition | shares compounds with TRPC6 inh | hit rate 31% among 920 | signal change vs control, % at 10 µM;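 active means membrane potential signal moving either way by over 3 SD of the maximum-effect control, in both duplicate plates, meaning non-specific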
HEK293 MPD ctr-1 – counter-screen for TRPC6 inhibitors: effect in parental HEK293 cells; parental HEK293 membrane potential dye fluorescence; membrane potential signal change, % at 10 µM; shares compounds with TRPC6 inh; hit rate 60% among 920;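 active means membrane potential signal shifting up or down by more than 3 SD of buffer-only wells, on both duplicate plates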
HEK293 MPD ctr-2 – checks TRPC6 modulator effects in parental HEK293 cells; shares compounds with TRPC6 inh; membrane potential dye fluorescence; hit rate 51% among 2,400; membrane potential signal change, % at 10 µM;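 active means membrane potential signal moves up or down beyond 5 SD from buffer-only wells, on both duplicate plates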
HEK293 MPD ctr 2-2 – parental HEK293 nonspecific activity of TRPC6 modulators, second screen. shares compounds with TRPC6 inh. membrane potential dye fluorescence; after compound, maximal acetylcholine stimulation. inhibition, % at 10 µM. hit rate 14% among 2,400;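 active means membrane potential signal drops by more than 5 SD from the mean control signal, in both duplicate plates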;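 further: plate controls were acetylcholine ECmax control wells for no effect and buffer only wells for full effect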
TRPC4 ctr mod – mouse TRPC4 off-target activity of TRPC6 modulators; shares compounds with TRPC6 inh; HEK293 TRPC4/mu-opioid, membrane potential fluorescence; percent change from control (negative = decrease, positive = increase), % at 10 µM; hit rate 69% among 2,400; AID 488927;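 active means membrane potential signal moved up or down beyond 5 SD of buffer control wells, in both duplicate plates, actives on both sides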;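 further: plate controls were assay buffer wells for no effect and DAMGO maximal-effect wells for full effect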
TRPC4 ctr inh 2 – mouse TRPC4 off-target activity of TRPC6 modulators, second screen. inhibition, % at 10 µM. HEK293 TRPC4/mu-opioid, membrane potential dye fluorescence; stimulated with maximal-effect DAMGO. shares compounds with TRPC6 inh. AID 488928. hit rate 55% among 2,400;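 active means drop in membrane potential signal beyond 5 SD of the control wells in both duplicate plates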;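 further: TRPC4 counter screen for TRPC6 hits run under conditions tuned for TRPC6 not TRPC4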
TRPC6 block conf – mouse TRPC6 inhibitor confirmation | HEK293-TRPC6, membrane potential dye, ACh-evoked depolarization | AID 488960 | inhibition, % at 10 µM | shares compounds with TRPC6 inh | hit rate 43% among 3,300;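 active means fluorescence ratio falls more than 5 SD below the full-stimulation control mean, in both duplicate runs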;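 further: integrated fluorescence ratio of peak minus minimum over baseline after agonist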
TRPC6 act conf – confirmation of mouse TRPC6 activators. shares compounds with TRPC6 inh. HEK293-TRPC6 membrane potential dye fluorescence, FDSS. activation, % at 10 µM. hit rate 11% among 2,800. AID 488961;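 active means ratio signal rise beyond 5 SD above unstimulated control wells' mean, seen in both duplicate runs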;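 further: plate controls were buffer EC0 wells for no effect and acetylcholine ECmax response for full effect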
The depositor's hits bear a star; i = inactive; . = not tested or not shown.

SMILES	TRPC6 inh	TRPC4 agonist	TRPC4 potent	TRPC4 block	TRPC6 activator	Kir21 block	HEK293 MPD ctr-2	HEK293 MPD ctr 2-2	TRPC4 ctr mod	TRPC4 ctr inh 2	TRPC6 block conf	TRPC6 act conf	others
CCCCNC(=O)N1CCc2[nH]c3ccccc3c2C1	-6.1*	i	i	i	i	-0.28	i	i	i	i	72%*	.
CCOC(=O)c1c(NC(=O)c2cccc([N+](=O)[O-])c2C(=O)O)sc2c1CCCC2	i	i	i	i	37*	-0.18	210%*	i	37%*	i	i	102%*
COc1ccccc1C(CNC(=S)NCc1ccccc1)N1CCCC1 (centres undefined)	i	i	i	i	i	-2.1	.	.	.	.	.	.
c1cc2c3c(cccc3c1)C(N1CCCCCC1)=N2	-12*	i	i	i	i	-0.06	-208%*	i	-46%*	68%*	i	i
OC1(c2ccc(F)cc2)CCN(Cc2cccnc2)CC1	i	i	i	i	i	-1.3	.	.	.	.	.	.
Cc1ccnc(N2CCC(C(=O)NNC(=O)c3ccncc3)CC2)n1	i	i	i	i	i	0.16	.	.	.	.	.	.
N#Cc1ccc(-c2nc3cc(Cl)ccc3c(=O)n2O)cc1	i	i	i	i	i	-0.9	.	.	.	.	.	.
CC1CCN(CC(C)OC(=O)c2ccc3c(c2)OCCO3)CC1 (centres undefined)	-5.2*	i	i	i	i	-1.6	120%*	i	15%*	i	i	.
Cc1nnc(C)c2c(C)n(-c3ccccc3)c(C)c12	-5*	i	i	i	i	1.1	-127%*	i	-22%*	50%*	45%*	i
COc1ccc(NC2CCCN(C(=O)CN3CCOC3=O)C2)cc1 (centres undefined)	i	i	i	i	i	1.1	.	.	.	.	.	.
CCN(CC)CCNc1ccnc2cc(Cl)ccc12	-12*	i	i	i	i	0.87	-333%*	70%*	-50%*	71%*	73%*	i
CCN(CC)S(=O)(=O)c1ccc2[nH]c(=O)cc(C(=O)Nc3ccc(C)cc3)c2c1	i	i	i	i	i	1.5	.	.	.	.	.	.
Cn1c(=O)c2c(nc(OCCc3ccccc3)n2C)n(C)c1=O	i	i	i	i	i	-0.37	.	.	.	.	.	.
CCOc1ccc(/C=C(\C#N)C(=O)c2c(C)[nH]c3ccccc23)cc1OC	i	i	i	i	i	0.47	.	.	.	.	.	.
[O-][N+]1=c2ccc(Nc3ccccc3)cc2=NC12CCCCC2	-6.7*	i	i	i	i	1.3	-206%*	i	-29%*	41%*	i	i
O=c1[nH]c2ccccc2c(O)c1-c1ccccc1	i	i	i	i	i	-0.5	.	.	.	.	.	.
CC(=O)c1ccc(NC(=O)N2CCc3ccccc3C2)cc1	i	i	i	i	i	1.9	.	.	.	.	.	.
CCOc1cc(N(CC)CC)ccc1/C=C(/C#N)c1nc2ccccc2[nH]1	i	126*	i	i	16*	-4.8	295%*	i	46%*	i	i	48%*
Cc1ccccc1CSc1nnc(-c2ccccn2)n1C	i	i	i	i	i	0.37	.	.	.	.	.	.
CCC(C)NC(=O)c1ccc(C2SCC(=O)N2Cc2ccccc2)cc1 (centres undefined)	-7.6*	i	i	i	i	-0.21	.	.	.	.	i	i	TRPC4 sel inh 2=i;TRPC4 spec=i;HEK293 MPD ctr 2-1=i;HEK293 MPD ctr-1=i
CN1CCN(Cc2nc3ccccc3c(=O)n2Cc2nc(-c3ccc([N+](=O)[O-])cc3)cs2)CC1	i	i	i	i	i	-0.19	.	.	.	.	.	.
CCC(C)(C)c1ccc(OCCCC[n+]2ccc(C)cc2)c(C(C)(C)CC)c1	-6.2*	i	i	i	i	-4.9*	i	i	-14%*	i	i	i
COc1ccc(-c2cnc(NCc3cc4c(cc3[N+](=O)[O-])OCO4)n2C)cc1	-5.6*	i	i	i	i	-0.1	i	i	i	44%*	i	i
COc1ccccc1C(=O)NCC1CCN(c2ccc(S(=O)(=O)N3CCOCC3)cc2)CC1	-6.9*	i	i	i	i	0.76	.	.	.	.	55%*	i	TRPC4 sel inh 2=i;TRPC4 spec=8.9%*;HEK293 MPD ctr 2-1=10%*;HEK293 MPD ctr-1=5.1%*
CC(=O)c1cccc(Nc2c3c(nc4ccccc24)CCC3)c1	i	i	i	i	i	-1.2	.	.	.	.	.	.
CCC(C(=O)NC1CCCCC1)n1c(SCc2cccc(F)c2)nc2ccncc21 (centres undefined)	-5.1*	i	i	i	i	1.1	i	i	i	i	i	i
CN1CCN(C(=O)C2=C[C@H](c3coc4ccccc4c3=O)C[C@H](OCCCCO)O2)CC1	i	i	i	i	i	-0.06	.	.	.	.	.	.

Screening results deposited in PubChem BioAssay by Johns Hopkins Ion Channel Center.
